Paper PMC11425819 (ACS Omega, 2024)

Experiments:
H9C2 cells [1] = experiment: Mitochondrial morphology analysis; type: cell-based, rat; settings: 10 μM, vs H/R alone
Summary of the method: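 H9C2 cells were pretreated 12 h with test compound (10 μM), then given 6 h hypoxia and 4 h reoxygenation in 10% FBS DMEM/F12. Cells were stained with MitoTracker and imaged by laser-scanning microscopy (60× oil). Mitochondria were scored as tubular, intermediate or fragmented. The value is the percentage of cells with intermediate or fragmented mitochondria, from 100 cells per experiment over four independent experiments (SEM).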

H9C2 cells [2] = experiment: mPTP opening; type: cell-based, rat; settings: 10 μM, 12 h pretreatment, H/R, compared with H/R alone, at least four independent experiments
Summary of the method: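 H9C2 cells were pretreated 12 h with test compound (10 μM), then given 6 h hypoxia alone or H/R; an autophagy inducer (10 μM) served as comparator. Cells were loaded with calcein (2 μM) and CoCl2 (1 mM) in HBSS/Ca2+ for 15 min at 37 °C. Co2+ quenches cytosolic calcein, so retained mitochondrial calcein fluorescence indicates a closed mPTP.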

SMILES | fragmented mitochondrial appearance after H/R (H9C2 cells [1]) | mitochondrial calcein fluorescence (mPTP opening) (H9C2 cells [2])
CC1(C)CC(NC(=O)C[P+](c2ccccc2)(c2ccccc2)c2ccccc2)CC(C)(C)N1[O] [Mito-Tempo] | attenuated the fragmented mitochondrial appearance | –
CO[C@H]1C[C@@H]2CC[C@@H](C)[C@@](O)(O2)C(=O)C(=O)N2CCCC[C@H]2C(=O)O[C@H]([C@H](C)C[C@@H]2CC[C@@H](O)[C@H](OC)C2)CC(=O)[C@H](C)/C=C(\C)[C@@H](O)[C@@H](OC)C(=O)[C@H](C)C[C@H](C)/C=C/C=C/C=C/1C [rapamycin] | – | considerably higher
